Experimental data as given in ChEMBL document CHEMBL1155075, “Inhibition of the signal transducer and activator of transcription-3 (STAT3) signaling pathway by 4-oxo-1-phenyl-1,4-dihydroquinoline-3-carboxylic acid esters” (J Med Chem, 2008).
Activity calls are given as the source filed them. The rule behind the calls is not given here.

Key:
U-266 [1] = test: Induction of apoptosis in human U266 cells assessed as caspase activation after 4 days by Apo-ONE Homogeneous caspase 3/7 assay; type: functional, cell-based
Procedure, shortened: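 Homogeneous caspase 3/7 (Apo-ONE) luminescent/fluorescent signal used as apoptosis read-out in cells under compound treatment. U266 cultured in RPMI1640 with 10% heat-inactivated FBS and Pen-Strep.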

A2780 = test: Induction of apoptosis in human A2780 cells assessed as caspase activation after 4 days by Apo-ONE Homogeneous caspase 3/7 assay; type: functional, cell-based
[2] = molecular target: Signal transducer and activator of transcription 3 (Homo sapiens) (UniProt P40763); test: Inhibition of IL6-induced STAT3 Y705 phosphorylation in serum starved human U266 cells by Western blot analysis; type: cell-based; settings: U-266
Signal transducer and activator of transcription 3 (Homo sapiens), sequence (P40763 whole entry): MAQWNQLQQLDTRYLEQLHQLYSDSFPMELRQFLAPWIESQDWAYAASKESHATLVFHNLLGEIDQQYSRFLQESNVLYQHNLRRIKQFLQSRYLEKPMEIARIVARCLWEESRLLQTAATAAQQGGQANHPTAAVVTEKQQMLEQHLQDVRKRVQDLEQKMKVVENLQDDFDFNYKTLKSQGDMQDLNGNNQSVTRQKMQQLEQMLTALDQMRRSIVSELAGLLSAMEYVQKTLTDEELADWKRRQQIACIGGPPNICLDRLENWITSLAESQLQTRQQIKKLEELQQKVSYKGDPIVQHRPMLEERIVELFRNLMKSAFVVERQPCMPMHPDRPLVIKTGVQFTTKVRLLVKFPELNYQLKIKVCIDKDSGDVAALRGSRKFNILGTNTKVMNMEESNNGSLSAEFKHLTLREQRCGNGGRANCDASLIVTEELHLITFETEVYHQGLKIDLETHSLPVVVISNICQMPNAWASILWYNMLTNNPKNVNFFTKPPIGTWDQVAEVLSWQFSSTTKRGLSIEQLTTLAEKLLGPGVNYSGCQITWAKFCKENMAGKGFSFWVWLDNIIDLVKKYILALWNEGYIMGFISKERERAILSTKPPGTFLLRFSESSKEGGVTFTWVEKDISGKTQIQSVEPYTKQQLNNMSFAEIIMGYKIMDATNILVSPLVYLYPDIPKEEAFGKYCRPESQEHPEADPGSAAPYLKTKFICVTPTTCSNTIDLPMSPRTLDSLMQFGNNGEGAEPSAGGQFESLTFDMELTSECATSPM

U-266 [3] = test: Inhibition of MCL1 transcription in human U266 cells at 0.5 uM after 6 hrs by microarray analysis; type: functional, cell-based
Procedure, shortened: (§1)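 U266 cells were seeded at 1 × 10⁶ cells/mL and treated 6 h in triplicate. RNA was purified, and 2-5 µg total RNA was converted to biotin-labelled cRNA by oligo-T7 reverse transcription and in vitro transcription with biotin-UTP/CTP. mRNA levels were then measured by microarray.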

[4] = molecular target: Tyrosine-protein kinase JAK2 (Homo sapiens) (UniProt O60674); test: Inhibition of JAK2 at 1 uM
Tyrosine-protein kinase JAK2 (Homo sapiens), sequence (O60674 whole entry): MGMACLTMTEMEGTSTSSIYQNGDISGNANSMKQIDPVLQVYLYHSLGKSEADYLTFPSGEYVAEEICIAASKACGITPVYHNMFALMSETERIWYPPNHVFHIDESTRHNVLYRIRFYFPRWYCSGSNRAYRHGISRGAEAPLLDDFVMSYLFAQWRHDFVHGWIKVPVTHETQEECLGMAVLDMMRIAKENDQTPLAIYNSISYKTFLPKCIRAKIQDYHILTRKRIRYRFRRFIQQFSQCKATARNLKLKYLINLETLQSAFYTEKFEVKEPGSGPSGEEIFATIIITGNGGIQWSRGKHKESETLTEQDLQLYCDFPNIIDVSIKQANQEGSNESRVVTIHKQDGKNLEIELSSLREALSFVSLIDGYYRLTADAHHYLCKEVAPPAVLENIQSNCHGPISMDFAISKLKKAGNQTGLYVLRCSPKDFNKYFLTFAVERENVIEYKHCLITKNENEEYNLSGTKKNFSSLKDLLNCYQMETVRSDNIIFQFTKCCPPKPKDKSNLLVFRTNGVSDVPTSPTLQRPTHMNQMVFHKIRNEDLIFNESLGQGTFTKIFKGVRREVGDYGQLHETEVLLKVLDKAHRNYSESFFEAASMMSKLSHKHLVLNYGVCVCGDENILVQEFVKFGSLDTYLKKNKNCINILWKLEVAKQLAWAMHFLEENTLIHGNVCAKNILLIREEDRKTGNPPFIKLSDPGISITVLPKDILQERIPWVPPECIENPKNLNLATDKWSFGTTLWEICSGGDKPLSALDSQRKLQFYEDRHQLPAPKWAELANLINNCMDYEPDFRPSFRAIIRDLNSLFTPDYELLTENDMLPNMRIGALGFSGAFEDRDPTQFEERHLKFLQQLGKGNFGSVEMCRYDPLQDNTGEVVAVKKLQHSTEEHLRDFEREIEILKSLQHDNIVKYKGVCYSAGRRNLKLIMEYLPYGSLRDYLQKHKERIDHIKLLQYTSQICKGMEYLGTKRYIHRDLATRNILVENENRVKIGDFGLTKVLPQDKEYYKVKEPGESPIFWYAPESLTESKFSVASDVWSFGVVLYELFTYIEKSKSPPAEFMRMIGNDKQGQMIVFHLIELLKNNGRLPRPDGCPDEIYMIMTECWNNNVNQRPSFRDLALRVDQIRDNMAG
Procedure, shortened: (§2)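 In vitro JAK1, JAK2 and JAK3 enzyme kinase assay, each tested at 1 and 10 µM compound.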

U-266 [5] = test: Inhibition of cyclin D1 transcription in human U266 cells at 0.5 uM after 6 hrs by microarray analysis; type: functional, cell-based; procedure, shortened: as §1
A-431 = test: Inhibition of EGF-stimulated MAPK activation in human A431 cells; type: cell-based
[6] = molecular target: T1, Tyrosine-protein kinase JAK3 (Homo sapiens) (UniProt P52333); test: Inhibition of JAK3 at 1 uM; procedure, shortened: as §2
T1 sequence (whole entry): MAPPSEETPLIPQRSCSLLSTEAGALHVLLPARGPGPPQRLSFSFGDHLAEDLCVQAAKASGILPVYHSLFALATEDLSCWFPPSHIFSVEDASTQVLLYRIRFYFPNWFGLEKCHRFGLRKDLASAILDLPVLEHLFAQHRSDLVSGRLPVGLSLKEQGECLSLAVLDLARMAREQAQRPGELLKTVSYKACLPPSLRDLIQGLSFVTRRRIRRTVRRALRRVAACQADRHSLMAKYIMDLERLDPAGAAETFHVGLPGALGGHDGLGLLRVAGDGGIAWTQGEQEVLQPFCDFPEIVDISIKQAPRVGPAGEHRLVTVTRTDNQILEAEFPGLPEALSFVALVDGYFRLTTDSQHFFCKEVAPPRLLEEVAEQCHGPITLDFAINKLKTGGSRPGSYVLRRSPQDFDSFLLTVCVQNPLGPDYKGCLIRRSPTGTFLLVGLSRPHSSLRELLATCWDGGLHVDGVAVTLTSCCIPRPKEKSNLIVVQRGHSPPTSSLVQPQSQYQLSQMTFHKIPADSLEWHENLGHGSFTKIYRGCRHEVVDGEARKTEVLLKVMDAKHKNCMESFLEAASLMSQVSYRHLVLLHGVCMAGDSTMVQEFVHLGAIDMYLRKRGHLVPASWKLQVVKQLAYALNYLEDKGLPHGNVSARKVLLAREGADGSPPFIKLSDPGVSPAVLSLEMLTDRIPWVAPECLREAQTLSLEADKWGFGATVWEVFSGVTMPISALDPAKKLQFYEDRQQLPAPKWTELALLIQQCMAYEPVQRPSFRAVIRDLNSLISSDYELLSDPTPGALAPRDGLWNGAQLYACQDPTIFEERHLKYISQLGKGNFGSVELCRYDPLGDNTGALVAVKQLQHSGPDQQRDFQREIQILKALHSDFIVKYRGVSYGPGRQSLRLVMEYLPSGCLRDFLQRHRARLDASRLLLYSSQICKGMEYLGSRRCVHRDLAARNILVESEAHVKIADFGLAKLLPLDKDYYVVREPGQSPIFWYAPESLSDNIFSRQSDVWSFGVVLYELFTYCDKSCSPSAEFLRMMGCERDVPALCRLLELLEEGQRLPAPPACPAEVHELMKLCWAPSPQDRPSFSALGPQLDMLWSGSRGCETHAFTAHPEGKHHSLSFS

[7] = molecular target: Signal transducer and activator of transcription 3 (Homo sapiens) (UniProt P40763); test: Inhibition of STAT3 S727 phosphorylation in human U266 cells; type: cell-based; settings: U-266
Procedure, shortened: (§3)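 Steady-state phosphorylation: exponentially growing U266 cells (1 × 10⁶ cells at 2 × 10⁵ cells/mL, RPMI1640 + 10% FBS) were treated with compound for 1 h. Cells were lysed in PhosphoSafe reagent with protease inhibitors. Western blot used primary antibodies (1:1000, 2 h) and fluorescent secondaries (1 h) at room temperature. A representative blot from several repeats is shown.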

[8] = molecular target: T2, Signal transducer and activator of transcription 5A (Homo sapiens) (UniProt P42229); test: Inhibition of BCR-ABL-activated STAT5 Y694/699 phosphorylation in human K562 cells; type: cell-based
T2 sequence (whole entry): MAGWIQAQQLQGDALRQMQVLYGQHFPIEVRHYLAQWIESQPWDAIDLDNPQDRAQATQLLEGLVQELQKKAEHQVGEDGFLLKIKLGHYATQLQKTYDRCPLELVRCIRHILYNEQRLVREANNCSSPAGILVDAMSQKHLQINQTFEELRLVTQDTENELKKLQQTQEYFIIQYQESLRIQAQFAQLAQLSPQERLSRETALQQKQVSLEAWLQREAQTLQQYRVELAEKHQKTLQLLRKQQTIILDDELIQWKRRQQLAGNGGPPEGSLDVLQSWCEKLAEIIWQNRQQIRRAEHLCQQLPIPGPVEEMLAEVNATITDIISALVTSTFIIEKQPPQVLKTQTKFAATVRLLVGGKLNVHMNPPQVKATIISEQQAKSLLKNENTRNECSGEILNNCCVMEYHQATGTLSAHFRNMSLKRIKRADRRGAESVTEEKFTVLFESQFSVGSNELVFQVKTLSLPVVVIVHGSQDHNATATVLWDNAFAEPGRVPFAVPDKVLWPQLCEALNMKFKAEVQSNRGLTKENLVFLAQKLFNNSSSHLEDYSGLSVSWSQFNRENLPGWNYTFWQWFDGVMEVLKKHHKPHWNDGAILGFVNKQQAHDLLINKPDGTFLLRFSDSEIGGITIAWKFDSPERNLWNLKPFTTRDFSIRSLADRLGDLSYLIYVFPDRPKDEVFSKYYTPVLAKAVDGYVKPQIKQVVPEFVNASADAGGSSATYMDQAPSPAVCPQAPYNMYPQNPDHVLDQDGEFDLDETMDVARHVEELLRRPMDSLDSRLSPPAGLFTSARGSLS
Procedure, shortened: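 K562 cells (1 × 10⁶ cells at 1 × 10⁶ cells/mL, RPMI1640 + 10% FBS) were treated with compound for 1 h. Lysates in PhosphoSafe reagent were analysed by Western blot with anti-phospho-STAT5 Tyr694/Tyr699 (1:1000) and fluorescent secondary detection.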

[9] = molecular target: Tyrosine-protein kinase JAK1 (Homo sapiens) (UniProt P23458); test: Inhibition of JAK1 at 10 uM; procedure, shortened: as §2
Tyrosine-protein kinase JAK1 (Homo sapiens), sequence (P23458 whole entry): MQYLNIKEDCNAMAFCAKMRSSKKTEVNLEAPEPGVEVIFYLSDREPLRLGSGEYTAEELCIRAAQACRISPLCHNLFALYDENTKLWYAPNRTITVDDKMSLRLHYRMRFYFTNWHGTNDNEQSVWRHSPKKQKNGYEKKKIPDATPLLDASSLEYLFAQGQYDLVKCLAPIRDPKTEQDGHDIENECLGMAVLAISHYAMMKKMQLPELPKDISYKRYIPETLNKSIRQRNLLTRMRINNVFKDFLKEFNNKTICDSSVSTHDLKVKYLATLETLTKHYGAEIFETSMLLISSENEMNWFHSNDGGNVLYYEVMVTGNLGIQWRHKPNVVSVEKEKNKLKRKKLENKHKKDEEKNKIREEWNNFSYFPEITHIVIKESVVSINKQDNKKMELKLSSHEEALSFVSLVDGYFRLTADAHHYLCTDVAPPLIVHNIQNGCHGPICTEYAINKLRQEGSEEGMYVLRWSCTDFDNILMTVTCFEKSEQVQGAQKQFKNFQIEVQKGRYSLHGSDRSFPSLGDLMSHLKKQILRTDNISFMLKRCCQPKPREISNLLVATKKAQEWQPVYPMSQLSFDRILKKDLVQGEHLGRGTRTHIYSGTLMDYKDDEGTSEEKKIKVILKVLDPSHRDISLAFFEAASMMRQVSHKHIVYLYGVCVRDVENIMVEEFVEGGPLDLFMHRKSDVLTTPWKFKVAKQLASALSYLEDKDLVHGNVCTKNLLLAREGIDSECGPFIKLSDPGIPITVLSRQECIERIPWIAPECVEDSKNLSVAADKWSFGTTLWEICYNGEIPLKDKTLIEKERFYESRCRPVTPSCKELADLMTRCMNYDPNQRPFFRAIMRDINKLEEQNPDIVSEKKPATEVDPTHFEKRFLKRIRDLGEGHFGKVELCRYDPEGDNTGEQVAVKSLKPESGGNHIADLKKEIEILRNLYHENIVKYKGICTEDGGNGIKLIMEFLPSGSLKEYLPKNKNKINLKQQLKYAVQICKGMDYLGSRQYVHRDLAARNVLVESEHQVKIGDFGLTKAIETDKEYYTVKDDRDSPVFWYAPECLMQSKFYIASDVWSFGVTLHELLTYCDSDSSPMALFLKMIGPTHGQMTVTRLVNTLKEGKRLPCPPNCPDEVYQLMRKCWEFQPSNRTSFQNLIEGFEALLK

[10] = molecular target: RAC-alpha serine/threonine-protein kinase (Homo sapiens) (UniProt P31749); test: Inhibition of AKT-mTOR pathway in human U266 cells assessed as S6-S240/244 phosphorylation by Western blot; type: cell-based; settings: U-266; procedure, shortened: as §3
RAC-alpha serine/threonine-protein kinase (Homo sapiens), sequence (P31749 whole entry): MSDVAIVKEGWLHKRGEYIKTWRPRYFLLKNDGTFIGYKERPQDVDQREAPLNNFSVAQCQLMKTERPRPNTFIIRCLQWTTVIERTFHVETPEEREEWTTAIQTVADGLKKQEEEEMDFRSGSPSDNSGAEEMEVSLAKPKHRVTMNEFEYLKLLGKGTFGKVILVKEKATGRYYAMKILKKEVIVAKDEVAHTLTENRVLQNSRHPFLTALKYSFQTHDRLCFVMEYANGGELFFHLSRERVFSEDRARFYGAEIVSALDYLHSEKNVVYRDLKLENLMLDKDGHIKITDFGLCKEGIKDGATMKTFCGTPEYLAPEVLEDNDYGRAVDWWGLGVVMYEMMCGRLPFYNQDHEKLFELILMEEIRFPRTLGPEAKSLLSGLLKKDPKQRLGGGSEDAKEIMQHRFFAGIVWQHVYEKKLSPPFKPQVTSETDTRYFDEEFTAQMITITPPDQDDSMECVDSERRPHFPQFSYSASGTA

[11] = molecular target: Signal transducer and activator of transcription 3 (Homo sapiens) (UniProt P40763); test: Inhibition of STAT3 Y705 phosphorylation in human HeLa cells by Western blot analysis; type: cell-based
U-266 [12] = test: Inhibition of Bcl2-like 1 transcription in human U266 cells at 0.5 uM after 6 hrs by microarray analysis; type: functional, cell-based; procedure, shortened: as §1
[13] = molecular target: RAC-alpha serine/threonine-protein kinase (Homo sapiens) (UniProt P31749); test: Inhibition of AKT-mTOR pathway in human U266 cells assessed as p70S6 kinase T389 phosphorylation by Western blot; type: cell-based; settings: U-266; procedure, shortened: as §3
[14] = molecular target: Signal transducer and activator of transcription 3 (Homo sapiens) (UniProt P40763); test: Inhibition of IFN-alpha-induced STAT3 Y705 phosphorylation in serum starved human DU145 cells by Western blot analysis; type: cell-based; settings: DU-145
Procedure, shortened: (§4)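 HeLa or DU145 cells in DMEM + 10% heat-inactivated FBS, ~80% confluent, were serum-starved overnight and treated with compound for 1 h. IFN-alpha 20000 units/mL was then added for 20 min. Cells were collected in 1.1X LDS sample buffer, sonicated, and analysed by Western blot for phospho-STAT3 Y705 with fluorescent secondary detection.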

[15] = molecular target: Tyrosine-protein kinase JAK1 (Homo sapiens) (UniProt P23458); test: Inhibition of JAK1 at 1 uM; procedure, shortened: as §2
[16] = molecular target: Non-receptor tyrosine-protein kinase TYK2 (Homo sapiens) (UniProt P29597); test: Inhibition of IFN-alpha-induced Tyk2 Y1054/1055 phosphorylation in serum starved human U266 cells by Western blot analysis; type: cell-based; settings: U-266
Non-receptor tyrosine-protein kinase TYK2 (Homo sapiens), sequence (P29597 whole entry): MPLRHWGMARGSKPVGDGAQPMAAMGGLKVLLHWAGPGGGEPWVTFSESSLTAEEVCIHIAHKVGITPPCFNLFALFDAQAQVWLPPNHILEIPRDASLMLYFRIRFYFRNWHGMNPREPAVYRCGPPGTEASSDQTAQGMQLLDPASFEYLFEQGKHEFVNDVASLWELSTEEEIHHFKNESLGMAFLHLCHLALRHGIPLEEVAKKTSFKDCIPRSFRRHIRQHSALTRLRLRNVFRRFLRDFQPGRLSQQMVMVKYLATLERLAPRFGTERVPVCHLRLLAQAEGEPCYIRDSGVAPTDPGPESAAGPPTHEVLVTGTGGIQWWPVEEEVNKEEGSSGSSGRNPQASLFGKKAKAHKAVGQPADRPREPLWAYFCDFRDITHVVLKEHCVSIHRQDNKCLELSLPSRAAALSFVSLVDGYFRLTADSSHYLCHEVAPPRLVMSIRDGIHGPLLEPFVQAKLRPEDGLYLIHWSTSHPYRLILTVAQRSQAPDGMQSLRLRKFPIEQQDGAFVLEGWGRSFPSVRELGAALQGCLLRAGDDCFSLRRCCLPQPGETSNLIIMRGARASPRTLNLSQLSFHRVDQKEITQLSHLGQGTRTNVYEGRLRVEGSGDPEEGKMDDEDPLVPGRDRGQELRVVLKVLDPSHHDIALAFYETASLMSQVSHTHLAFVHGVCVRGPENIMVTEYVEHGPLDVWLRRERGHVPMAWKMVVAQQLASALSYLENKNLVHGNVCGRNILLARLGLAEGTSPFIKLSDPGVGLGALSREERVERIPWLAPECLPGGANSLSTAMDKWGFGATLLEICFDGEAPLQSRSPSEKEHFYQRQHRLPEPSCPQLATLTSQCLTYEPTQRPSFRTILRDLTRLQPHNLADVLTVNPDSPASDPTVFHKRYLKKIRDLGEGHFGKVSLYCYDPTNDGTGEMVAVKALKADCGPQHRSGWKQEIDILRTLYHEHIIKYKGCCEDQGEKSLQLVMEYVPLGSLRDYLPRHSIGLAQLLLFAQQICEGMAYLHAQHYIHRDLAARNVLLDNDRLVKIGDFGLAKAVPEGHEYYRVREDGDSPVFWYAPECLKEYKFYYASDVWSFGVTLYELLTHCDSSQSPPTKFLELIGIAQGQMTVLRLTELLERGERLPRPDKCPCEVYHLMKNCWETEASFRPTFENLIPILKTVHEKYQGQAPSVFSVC
Procedure, shortened: (§5)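 U266 cells in RPMI1640 + 10% heat-inactivated FBS were serum-starved 2 h, treated with compound 1 h, then stimulated with human IFN-alpha 20000 units/mL for 20 min. Cells were lysed in PhosphoSafe extraction reagent with protease inhibitors and analysed by Western blot with phospho-specific antibodies. JAK antibodies were used at 1:500 with milk blocking, others at 1:1000. Fluorescent secondaries were used.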

[17] = Inhibition of MAPK pathway in human U266 cells assessed as p44/42 MAPK T202/204 phosphorylation by Western blot; type: cell-based; settings: U-266; procedure, shortened: as §3
[18] = molecular target: Signal transducer and activator of transcription 3 (Homo sapiens) (UniProt P40763); test: Inhibition of IFN-alpha-induced STAT3 Y705 phosphorylation in serum starved human U266 cells by Western blot analysis; type: cell-based; settings: U-266; procedure, shortened: as §5
[19] = molecular target: T1, Tyrosine-protein kinase JAK3 (Homo sapiens); test: Inhibition of JAK3 at 10 uM; procedure, shortened: as §2
[20] = molecular target: Tyrosine-protein kinase JAK2 (Homo sapiens) (UniProt O60674); test: Inhibition of IFN-alpha-induced JAK2 Y1007/1008 phosphorylation in serum starved human U266 cells by Western blot analysis; type: cell-based; settings: U-266; procedure, shortened: as §5
[21] = molecular target: Tyrosine-protein kinase JAK1 (Homo sapiens) (UniProt P23458); test: Inhibition of IFN-alpha-induced JAK1 Y1022/1023 phosphorylation in serum starved human U266 cells by Western blot analysis; type: cell-based; settings: U-266; procedure, shortened: as §5
[22] = molecular target: Signal transducer and activator of transcription 3 (Homo sapiens) (UniProt P40763); test: Inhibition of IFN-alpha-induced STAT3 Y705 phosphorylation in serum starved human HeLa cells by Western blot analysis; type: cell-based; procedure, shortened: as §4
[23] = molecular target: Signal transducer and activator of transcription 3 (Homo sapiens) (UniProt P40763); test: Inhibition of STAT3 Y705 phosphorylation in human DU145 cells by Western blot analysis; type: cell-based; settings: DU-145
[24] = molecular target: Tyrosine-protein kinase JAK2 (Homo sapiens) (UniProt O60674); test: Inhibition of JAK2 at 10 uM; procedure, shortened: as §2
U-266 [25] = test: Inhibition of cyclin D1 transcription in human U266 cells at 100 uM after 6 hrs by microarray analysis; type: functional, cell-based; procedure, shortened: as §1
U-266 [26] = test: Inhibition of Bcl2-like 1 transcription in human U266 cells at 100 uM after 6 hrs by microarray analysis; type: functional, cell-based; procedure, shortened: as §1
U-266 [27] = test: Inhibition of MCL1 transcription in human U266 cells at 100 uM after 6 hrs by microarray analysis; type: functional, cell-based; procedure, shortened: as §1

Structure (SMILES): CCOC(=O)c1cn(-c2c(F)c(F)c(F)c(F)c2F)c2c(F)c(F)c(F)c(F)c2c1=O
- Activity (U-266 [1]): Active
- Activity (A2780): inactive

Structure (SMILES): CCOC(=O)c1cn(-c2c(F)c(F)c(C#N)c(F)c2F)c2c(F)c(F)c(F)cc2c1=O
- Activity [2]: Active
- Activity (U-266 [3]): Active
- Activity [4]: inactive
- Activity (U-266 [5]): Active
- Activity (A-431): inactive
- Activity [6]: inactive
- Activity (U-266 [1]): Active
- Activity [7]: inactive
- Activity [8]: inactive
- Activity [9]: inactive
- Activity [10]: inactive
- Activity [11]: Active
- Activity (U-266 [12]): Active
- Activity [13]: inactive
- Activity [14]: Active
- Activity [15]: inactive
- Activity [16]: Active
- Activity [17]: inactive
- Activity [18]: Active
- Activity [19]: inactive
- Activity [20]: Active
- Activity [21]: Active
- Activity [22]: Active
- Activity [23]: Active
- Activity [24]: inactive

Structure (SMILES): N#C/C(=C\c1ccc(O)c(O)c1)C(=O)NCc1ccccc1
- Activity (U-266 [25]): Active
- Activity (U-266 [26]): Active
- Activity (U-266 [27]): Active
